Data published in the RNAGym collection of RNA variant scans (doi:10.1126/science.aae0568).
Variants at the floor of the assay were thinned out.

B1: tRNA (parent)
chain: GUUCCGUUGGCGUAAUGGUAACGCGUCUCCCUCCUAAGGAGAAGACUGCGGGUUCGAGUCCCGUACGGAACG

Variants of: B1
Assay: yeast fitness relative to wild type (ratio to wild type); higher = fitter; tRNA-Arg(CCU), competitive growth, 37 C, YPD
Summary of the method: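 The tRNA-Arg(CCU) gene variants were made by chemical synthesis with a 3% per-site mutation rate at 69 sites and inserted at the native genomic locus of Saccharomyces cerevisiae. After pooling, the strains were competed in YPD at 37°C for 24 hours in six parallel replicates. Gene amplicons from the start population and each end population were read by 100-nucleotide paired-end sequencing, and Darwinian fitness relative to wild type was taken from genotype frequency changes. Genotypes needed ≥ 100 starting reads, and estimates < 0.5 were set to 0.5.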
GUUCCGUUGGCGUAAUGGUAACGCGUCUCUCUCGUAAGGAGAAGACUGCGGGUUCGGGUCCCGUACGGAACG showed a yeast fitness of 0.569. GUUCCGUUGGCGUAAUGGUAACGCGUCUCUCUCGUAAGGAGAAGAUUGCGGGUUCGAGUCCCGUACGGAACG showed a yeast fitness of no more than 0.5. With GUUCCGUUGGCGUAAUGGUAACGCGUCUCUCUCGUAAGGAGAAGAUUGCGGGUUUGAGUCCCGUACCGAACG the yeast fitness was no more than 0.5. GUUCCGUUGGCGUAAUGGUAACGCGUCUCUCUCGUAAGGAGAAGACUGCGGGUUCGAGCCCCGUACGGAACG gave a yeast fitness of no more than 0.5. For GUUCCGUUGGCGUAAUGGUAACGCGUCUCUCUCUUAAGGAGAAGACUGCGGGUUCGAGUCCCGUACGGAACG, the yeast fitness was 0.715. For GUUCCGUUGGCGUAAUGGUAACGCGUCUCUCUCUUAUGGAGAAGACUGCGGGUUCGAGCCCCGUAUGGAACG, the yeast fitness was 0.565. Variant GUUCCGUUGGCGUAAUGGUAACGCGUCUCUCUCUUAAGGAGAACACUGCGGGUUCGAGUCCCGUACGGAACG has a yeast fitness of no more than 0.5. With GUUCCGUUGGCGUAAUGGUAACGCGUCUCUCUCUUAAGGAGAAGACUGCGCGUUUGAGUCCCGUACGGAACG the yeast fitness was no more than 0.5. GUUCCGUUGGCGUAAUGGUAACGCGUCUCUCUCCUAAGGAGAAGAAUGCGGGUUCGAGUCCCGUACGGAACG showed a yeast fitness of 0.982. Variant GUUCCGUUGGCGUAAUGGUAACGCGUCUCUCUCCUAAGGAGAAGAAUGCGGGUUCGAGUCACGUACGAAACG has a yeast fitness of no more than 0.5. In the case of GUUCCGUUGGCGUAAUGGUAACGCGUCUCUCUCCUAAGGAGAAGAAUGCGGGUUCGAGUCCUGUACGGAACG, the yeast fitness is reported as 0.852. With GUUCCGUUGGCGUAAUGGUAACGCGUCUCUCUCCUAAGGAGAAGAAUGCAGGUUCGAGUCCCGUACGGAACG the yeast fitness was 0.632. For GUUCCGUUGGCGUAAUGGUAACGCGUCUCUCUCCUAAGGAGAAGAAUGCGGGUUCGAGUCCCAUACGGAACG, the yeast fitness was 0.825. Work on GUUCCGUUGGCGUAAUGGUAACGCGUCUCUCUCCUAAGGAGAAGAAUGCGGGUUCGAGUCCCGUACGCAACG yielded a yeast fitness of 0.704. GUUCCGUUGGCGUAAUGGUAACGCGUCUCUCUCCUAAGGAGAAGAAUGCGGGUACGGGUCCCGUACGGAACG gave a yeast fitness of 0.52. GUUCCGUUGGCGUAAUGGUAACGCGUCUCUCUCCUAAGGAGAAGAGUGCGGGUUCGAGUCCCGUACGGAACG showed a yeast fitness of 0.874. In the case of GUUCCGUUGGCGUAAUGGUAACGCGUCUCUCUCCUAAGGAGAAGAUUGCGGGUUCGAGUCCCGUACGGAACG, the yeast fitness is reported as 0.966. Work on GUUCCGUUGGCGUAAUGGUAACGCGUCUCUCUCCUAAGGAGAAGAUUGCGGGUUCGAGUACCGUACGGAACG yielded a yeast fitness of no more than 0.5. Variant GUUCCGUUGGCGUAAUGGUAACGCGUCUCUCUCCUAAGGAGAAGACUGAGGAUUCGAGUCGCGUACGGAUCG has a yeast fitness of no more than 0.5. GUUCCGUUGGCGUAAUGGUAACGCGUCUCUCUCCUAAGGAGAAGACUGGGGGUACGAGUCCCGUACGGAACG gave a yeast fitness of no more than 0.5. Work on GUUCCGUUGGCGUAAUGGUAACGCGUCUCUCUCCUAAGGAGAAGACUGUGGGUUCGAGUCCCGUACGGAACG yielded a yeast fitness of 0.862. Variant GUUCCGUUGGCGUAAUGGUAACGCGUCUCUCUCCUAAGGAGAAGACUGUGGGUUCGAGUCCCGUACGGACCG has a yeast fitness of 0.543. GUUCCGUUGGCGUAAUGGUAACGCGUCUCUCUCCUAAGGAGAAGACUGCGGGUUGGAGUCCCGUACGGAACG gave a yeast fitness of 0.553. With GUUCCGUUGGCGUAAUGGUAACGCGUCUCUCUCCUAAGGAGAAGACUGCGGGUUGGAGUCCCGUACGGCACG the yeast fitness was no more than 0.5. GUUCCGUUGGCGUAAUGGUAACGCGUCUCUCUCCUAAGGAGAAGACUGCGGGUUGGACUCCCGUACGGAACG showed a yeast fitness of 0.526. With GUUCCGUUGGCGUAAUGGUAACGCGUCUCUCUCCUAAGGAGAAGACUGCGGGUUUGAGUCCCGUACGGAACG the yeast fitness was 0.687. Variant GUUCCGUUGGCGUAAUGGUAACGCGUCUCUCUCCUAAGGAGAAGACUGCGGGUUUGAGUCCCGUAUGGAACG has a yeast fitness of 0.531. GUUCCGUUGGCGUAAUGGUAACGCGUCUCUCUCCUAAGGAGAAGACUGCGGGUUCGAGUGCCGUACAGAACG gave a yeast fitness of no more than 0.5. Variant GUUCCGUUGGCGUAAUGGUAACGCGUCUCUCUCCUAAGGAGAAGACUGCGGGUUCGAGUCACGUACGGAACG has a yeast fitness of 0.648. With GUUCCGUUGGCGUAAUGGUAACGCGUCUCUCUCCUAAGGAGAAGACUGCGGGUUCGAGUCGCGUACGGACCG the yeast fitness was no more than 0.5. Variant GUUCCGUUGGCGUAAUGGUAACGCGUCUCUCUCCUAAGGAGAAGACUGCGGGUUCGAGUCUCCUACGGAACG has a yeast fitness of no more than 0.5. For GUUCCGUUGGCGUAAUGGUAACGCGUCUCUCUCCUAAGGAGAAGACUGCGGGUUCGAGUCCUGUACGGAACG, the yeast fitness was 0.868. In the case of GUUCCGUUGGCGUAAUGGUAACGCGUCUCUCUCCUAAGGAGAAGACUGCGGGUUCGAGUCCUGUACGCAACG, the yeast fitness is reported as 0.598. Variant GUUCCGUUGGCGUAAUGGUAACGCGUCUCUCUCCUAAGGAGAAGACUGCGGGUUCGAGUCCCGUAAGGAACG has a yeast fitness of 0.765. Variant GUUCCGUUGGCGUAAUGGUAACGCGUCUCUCUCCUAAGGAGAAGACUGCGGGUUCGAGUCCCGUAGGGAACG has a yeast fitness of 0.617. Work on GUUCCGUUGGCGUAAUGGUAACGCGUCUCUCUCCUAAAGAGAAGACUGCGGGUUCGAGUCCCGUACGGAACG yielded a yeast fitness of 1. GUUCCGUUGGCGUAAUGGUAACGCGUCUCUCUCCUAAAGAGAAGACUGCGGGUUCGAGUCCCGUACGGUACG showed a yeast fitness of 0.781. Work on GUUCCGUUGGCGUAAUGGUAACGCGUCUCUCUCCUAAAGAGAAGACUGCGGGUUCGAGUGCCGUACGGAACG yielded a yeast fitness of 0.537.
